The results in this text go back to ChEMBL document CHEMBL1139854, “Phenalenone-type compounds from Musa acuminata var. "Yangambi km 5" (AAA) and their activity against Mycosphaerella fijiensis” (J Nat Prod, 2007).

Assay type in all cases: functional
The subject of experiment [1] is Pseudocercospora fijiensis. Nature of the experiment: Growth inhibition of Mycosphaerella fijiensis by microtitre plate photometric assay. A digest of the protocol:
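Mycelial fragments came from monosporic PDA subcultures of several strains grown 15-20 days at 27 °C. They were bead-vortexed, filtered at 100 µm, counted and set to 2 × 10⁴–2 × 10⁶ fragments/mL. Cultures ran in Sabouraud broth with final 0, 5, 10, 20, 30, 40, 50 ppm at 27 °C. OD595 was read daily up to 17 days. IC50 is 50% growth inhibition versus compound-free inoculum.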

Experiment [2] has as its system Pseudocercospora fijiensis. Nature of the experiment: Inhibition of Mycosphaerella fijiensis mycelial growth at 50 to 100 ppm after 15 days. A digest of the protocol: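 Colonies (2 ± 1 mg) were taken from conidia grown 4 days on PDA. They were placed 20 per dish on PDA holding 10, 50 or 100 ppm compound added in EtOH (max 3.7%). Colony weight was taken at 7 and 15 days (10 colonies each) against EtOH-only blank medium. Run in quadruplicate and analysed by one-way ANOVA.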

For experiment [3], the system named is Pseudocercospora fijiensis. Nature of the experiment: Inhibition of Mycosphaerella fijiensis spore germination at 50 to 100 ppm. A digest of the protocol:
(§1)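 Ascospores were exposed to compound at 10, 50 or 100 ppm for 24 h at 27 °C. Germination and germ-tube length were scored microscopically on 50-150 ascospores. Run in quadruplicate.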

Experiment [4] relates to Pseudocercospora fijiensis. Nature of the experiment: Inhibition of Mycosphaerella fijiensis mycelial growth.
Experiment [5] relates to Pseudocercospora fijiensis. Nature of the experiment: Inhibition of Mycosphaerella fijiensis spore germination. A digest of the protocol:
as §1

Structures are written as SMILES. Active and inactive are the calls of the source. No cut-off for these calls is given here.

Turning to `O=C1C(O)=Cc2cccc3cccc1c23`, the IC50 in experiment [1] came out at 23.4 ppm. For the same compound, the result in experiment [2] and in experiment [3] was Active.

As to `O=C1C=Cc2cccc3cccc1c23`, the outcome in experiment [4], in experiment [5] and in experiment [2] was Active.

For `COC1=Cc2cccc3cccc(c23)C1=O`, the IC50 in experiment [1] worked out at 19.3 ppm. Also, the outcome in experiment [2] and in experiment [3] was Active.

Regarding `COc1ccc(-c2ccc3cccc4c3c2C(=O)C=C4)cc1`, the result in experiment [4] was Active.
